Screening data deposited in PubChem by several laboratories.
Shown are actives, neighbours in structure and some others; about 2.1% of the full set was active somewhere.
NS3 helicase inh – inhibitors of HCV NS3 helicase, primary screen, biochemical, Cy5 molecular beacon fluorescence. Hepatitis C virus NS3 helicase. NS3 helicase DNA unwinding. inhibition, % at 10.9 µM. hit rate 0.56% among 290,000;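 active means inhibition above the mean of all tested compounds plus 3 SD, set per campaign, cut at about 35% in these data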;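 further: 0% = DMSO wells and 100% = thioflavine S control wells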
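System: Hepatitis C virus NS3 helicase domain fragment enzyme | Reagent: Annealed dual-labelled DNA beacon duplex, ATP-started | Compound dosing: 10.9 µM single point, 0.8% DMSO | Incubation: 1 h reaction at 25 °C, ATP-initiated | Technique: Cy5 fluorescence | Evaluation: Percent inhibition from t60/t0 fluorescence ratio | Benchmarks: Low DMSO, high thioflavine S at 110 µM | Replication: Singlicate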
ZTA DNA inh – counter-screen for EBNA-1 inhibitors: inhibitors of Epstein-Barr virus ZTA | P03206 | ZTA-DNA binding, fluorescence polarization | inhibition, % at 11 µM | hit rate 0.15% among 320,000 | AID 2234; in the data active means inhibition above about 33%
Target sequence (P03206 whole entry, looked up): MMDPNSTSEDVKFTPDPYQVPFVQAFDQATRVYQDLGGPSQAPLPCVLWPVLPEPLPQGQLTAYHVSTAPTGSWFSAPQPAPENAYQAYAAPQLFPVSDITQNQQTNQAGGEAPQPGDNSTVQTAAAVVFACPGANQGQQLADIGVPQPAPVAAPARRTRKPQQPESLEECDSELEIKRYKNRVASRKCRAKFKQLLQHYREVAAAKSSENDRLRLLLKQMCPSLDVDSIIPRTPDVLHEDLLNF
eIF4H FP inh – human eIF4H binding inhibitors, primary screen, translation initiation inhibitor project, biochemical, uHTS, fluorescence polarization; eIF4H fluorescence polarization binding assay; Eukaryotic translation initiation factor 4H (Homo sapiens), Q15056; inhibition, % at 35 µM; hit rate 0.94% among 290,000;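 further: calls also rest on retests at 20 µM and on dose response follow-up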
EBNA-1 inhibitor – EBNA-1 DNA-binding inhibitors, primary screen, biochemical, fluorescence polarization. inhibition, % at 14.8 µM. hit rate 0.34% among 300,000. AID 1950, 2009; in the data active means inhibition above about 28%
PABP polyA inh – PABP poly(A) RNA binding inhibitors, primary screen, biochemical, fluorescence polarization, uHTS; Polyadenylate-binding protein 1 (Homo sapiens), P11940; inhibition, % at 35 µM; hit rate 1% among 290,000; AID 2014, 2009;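 further: calls also rest on retests at 20 µM and on dose response follow-up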
PABP1 MLLE inh – inhibitors of PABP1 MLLE–PAM2 peptide binding, primary screen, biochemical, fluorescence polarization, FITC-PAM2, GST-MLLE; Polyadenylate-binding protein 1 (Homo sapiens), P11940; inhibition, % at 20 µM; hit rate 0.36% among 360,000; AID 588489, 2011; in the data active means inhibition above about 35%, passing the limit was not always enough;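 further: plate controls were DMSO wells with GST-MLLE for no effect and wells lacking GST-MLLE protein for full effect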
NS3 hel confirm – HCV NS3 helicase inhibitors, retest, confirmation, biochemical, Cy5 molecular beacon fluorescence, triplicate | shares compounds with NS3 helicase inh | NS3 helicase DNA unwinding | inhibition, % at 10.9 µM | hit rate 31% among 1,600 | AID 1943, 2009;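 active means inhibition above the mean of all tested compounds plus 3 SD, cutoff set per campaign, cut at about 36% in these data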
DNA FID counter – compounds displacing fluorescent DNA intercalator, artefact control for HCV NS3 helicase inhibitor project, biochemical, FID fluorescence, triplicate; shares compounds with NS3 helicase inh; DNA fluorescent intercalator displacement; inhibition, % at 7.9 µM; hit rate 4% among 1,600; AID 1945, 2009; in the data active means inhibition above about 37%;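 further: 0% = vehicle and 100% = reference compound; higher means more displacement of ethidium bromide from the DNA hairpin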
DNA FID DR – compounds displacing fluorescent intercalator from DNA, dose response, counter-screen for HCV NS3 helicase inhibitor project, biochemical, fluorescence; shares compounds with NS3 helicase inh; fluorescent intercalator displacement from DNA; IC50, µM; 120 tested, under 10 active; AID 2172, 2009
The depositor's hits bear a star; · = no result shown; + = active, no number. Unless noted, how the calls were made is not given here.

SMILES	NS3 helicase inh	ZTA DNA inh	eIF4H FP inh	EBNA-1 inhibitor	PABP polyA inh	PABP1 MLLE inh	NS3 hel confirm	DNA FID counter	others
CC(C)n1cnnc1SCC(=O)NNC(=O)COc1ccc(Cl)cc1	·	-2	·	3	·	0	·	·
CCOC(=O)c1cc(-c2ccccc2)sc1NC(=S)Nc1cc(C)ccn1	4	5	-1	-3	-8	-26	·	·
Cc1cc(-c2csc(NC(=O)c3cc4ccccc4o3)n2)c(C)n1C	50*	3	98*	-4	12*	-19	25	16
CCOc1cc(/C=C2/C(=O)NN(c3cccc(Cl)c3)C2=O)ccc1O	37*	2	40	0	-7	-144	64*	-4
CC(CC(=O)NC1CCCCC1)S(=O)(=O)c1ccc2c(c1)NC(=O)CO2 (configuration not stated)	38*	-4	-4	-1	-6	13	-20	-2
Cc1ccc(C(=O)/C=C/c2ccc(-c3ccccc3[N+](=O)[O-])o2)cc1	37*	14	19	2	33	21	39*	17
O=C(COC(=O)/C=C/c1cccc([N+](=O)[O-])c1)NCC1CCCO1 (configuration not stated)	48*	3	-10	16	48	4	-7	4
CCCCOc1ccc(C2C(C(=O)c3ccc(C)o3)=C(O)C(=O)N2Cc2ccco2)cc1 (configuration not stated)	69*	9	4	6	1	-11	135*	-49	DNA FID DR=>79
COc1cccc(=O)c2c(C)n(C)c(C)c12	12	-2	40	6	34	21	·	·
O=C1S/C(=C\C=C\c2ccco2)C(=O)N1c1ccc(O)cc1	129*	19	88	10	2	8	-2	11
COc1cccc(NC(=O)NNC(=O)CN2C(=O)COc3ccccc32)c1	-3	-15	3	-1	4	1	·	·
COc1ccc(NC(=O)c2ccc3ccccc3n2)cc1S(=O)(=O)N1CCCCC1	-4	2	12	-11	2	13	·	·
O=C(O)c1cc([N+](=O)[O-])cc([N+](=O)[O-])c1N1CCN(c2cccc(C(F)(F)F)c2)CC1	42*	·	0	·	-8	-4	55*	-17
CC(OC(=O)CC1Sc2ccccc2NC1=O)C(=O)N(C)Cc1ccccc1 (configuration not stated)	·	·	·	·	·	-10	·	·
CC(C)[C@H](NC(=O)N1CC(=O)Nc2ccccc21)C(=O)N1CCC[C@@H]1C(=O)O	-2	2	6	2	4	4	·	·
Nc1nc(-c2cc(O)ccc2[N+](=O)[O-])cc(-c2ccccc2)c1[N+](=O)[O-]	96*	·	98*	·	84*	-17	19	45*
Cc1cc(Cl)ccc1OCC(=O)Nc1ccccc1N1CCOCC1	-2	8	-4	9	1	-12	·	·
Cc1cccc(/N=C/c2c(O)ccc3oc4c(c23)CCCC4)n1	-4	-6	36	5	-14	33	·	·
Cc1ccc(/C=C/C(=O)Nc2ncc(C)s2)o1	50*	6	38	-6	-7	0	-9	8
COc1cc(NC(=O)c2ccc(Cl)cc2)c(OC)cc1NC(=O)CN1CCOCC1	-9	5	-12	7	-7	3	·	·
O=c1nc(/C=C/c2cccn2-c2ccc([N+](=O)[O-])cc2)cc(C(F)(F)F)[nH]1	64*	3	60*	12	+	-75	-4	0
CC(NC(=O)/C=C/c1ccco1)c1nc2ccccc2n1Cc1cccc(Cl)c1 (configuration not stated)	36*	11	8	12	3	-4	-10	-12
